{
  "source": "paper PMC5200953",
  "about": "(Dalton transactions (Cambridge, England : 2003), 2015)",
  "key": {"[1]": {"experiment": "PET/CT imaging at 2 h p.i. in mice bearing sstr2-transfected HCT116 xenografts", "format": "in vivo", "conditions": "mouse, tumour, tumour standard uptake value (SUV), n = 2", "how_it_was_run": "(§1)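 PET/CT imaging was done at 2 h p.i. with the 64Cu-labelled test conjugate. Mice bore subcutaneously implanted sstr2-transfected HCT116 xenografts. The blocked mouse was co-administered Y3-TATE (10 mg/kg). Tumour standard uptake value (SUV) was read from the images.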"}, "[2]": {"system": "sstr2-transfected HCT116 tumours", "experiment": "PET/CT imaging at 2 h p.i. in mice bearing sstr2-transfected HCT116 xenografts", "format": "in vivo", "conditions": "with the exception of kidneys", "how_it_was_run": "as §1"}, "[3]": {"experiment": "Biodistribution in mice bearing subcutaneous sstr2-transfected HCT116 tumours", "format": "in vivo", "conditions": "mouse, n = 4; for tissue uptake at 1 h: 1 h p.i.; for tissue uptake at 4 h: 4 h p.i.; for tissue uptake at 24 h: 24 h p.i.", "how_it_was_run": "(§2)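 Mice with subcutaneous sstr2-transfected HCT116 tumours received the 64Cu-labelled test conjugate. Activity was measured in blood, liver, kidney, muscle, bone, adrenal, pancreas and tumour at 1, 4 and 24 h p.i. A blocking group received co-administered Y3-TATE, assessed at 4 h p.i. Tumour-to-blood, -muscle, -kidney and -liver ratios were calculated. n = 4 per group; P-values were reported for group comparisons.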"}, "[4]": {"system": "sstr2-transfected HCT116 tumours", "experiment": "Biodistribution in mice bearing subcutaneous sstr2-transfected HCT116 tumours", "format": "in vivo", "how_it_was_run": "as §2"}, "[5]": {"system": "sstr2-transfected HCT116 cells", "experiment": "Cellular internalization assay", "format": "cell-based"}},
  "note": "Entries after “also recorded” stand apart in the source; their conditions may differ.",
  "data": [
    {"molecule": "C[C@@H](O)[C@H](NC(=O)[C@@H]1CSSC[C@H](NC(=O)[C@@H](Cc2ccccc2)NC(=O)Cn2cc(CN3CCCN4CCN(CCCN(CP(=O)(O)O)CC4)CC3)nn2)C(=O)N[C@@H](Cc2ccc(O)cc2)C(=O)N[C@H](Cc2c[nH]c3ccccc23)C(=O)N[C@@H](CCCCN)C(=O)N[C@@H]([C@@H](C)O)C(=O)N1)C(=O)O", "note": "(64Cu complex, metal not drawn) [Compound 6]", "values": [
      {"measurement": "SUV at 2 h", "setting": "[1]", "result": "2.25 ± 0.49", "unit": "SUV"},
      {"measurement": "tumour uptake and contrast by PET/CT, in words", "setting": "[2]", "result": "excellent tumour uptake and contrast"},
      {"measurement": "tissue uptake at 1 h", "setting": "[3]; adrenal, Adrenal uptake", "result": "1.14 ± 0.46", "unit": "%ID/g"},
      {"measurement": "tissue uptake at 4 h", "setting": "[3]; adrenal, Adrenal uptake, blocked with co-administration of Y3-TATE", "result": "0.37 ± 0.05", "unit": "%ID/g"},
      {"measurement": "tissue uptake at 4 h", "setting": "[3]; adrenal, Adrenal uptake", "result": "1.24 ± 0.4", "unit": "%ID/g"},
      {"measurement": "tissue uptake at 1 h", "setting": "[3]; blood, Blood uptake", "result": "0.34 ± 0.13", "unit": "%ID/g"},
      {"measurement": "tissue uptake at 4 h", "setting": "[3]; blood, Blood uptake, blocked with co-administration of Y3-TATE", "result": "0.22 ± 0.04", "unit": "%ID/g"},
      {"measurement": "tissue uptake at 4 h", "setting": "[3]; blood, Blood uptake", "result": "0.2 ± 0.03", "unit": "%ID/g"},
      {"measurement": "tissue uptake at 24 h", "setting": "[3]; blood, Blood uptake", "result": "0.15 ± 0.06", "unit": "%ID/g"},
      {"measurement": "tissue uptake at 1 h", "setting": "[3]; bone, Bone uptake", "result": "0.46 ± 0.16", "unit": "%ID/g"},
      {"measurement": "tissue uptake at 4 h", "setting": "[3]; bone, Bone uptake, blocked with co-administration of Y3-TATE", "result": "0.2 ± 0.04", "unit": "%ID/g"},
      {"measurement": "tissue uptake at 4 h", "setting": "[3]; bone, Bone uptake", "result": "0.5 ± 0.24", "unit": "%ID/g"},
      {"measurement": "tissue uptake at 24 h", "setting": "[3]; bone, Bone uptake", "result": "0.35 ± 0.1", "unit": "%ID/g"},
      {"measurement": "tissue uptake at 1 h", "setting": "[3]; kidney, Kidney uptake", "result": "15.9 ± 3.03", "unit": "%ID/g"},
      {"measurement": "tissue uptake at 4 h", "setting": "[3]; kidney, Kidney uptake, blocked with co-administration of Y3-TATE", "result": "16.1 ± 5.03", "unit": "%ID/g"},
      {"measurement": "tissue uptake at 4 h", "setting": "[3]; kidney, Kidney uptake", "result": "21 ± 2.84", "unit": "%ID/g"},
      {"measurement": "tissue uptake at 24 h", "setting": "[3]; kidney, Kidney uptake", "result": "14.7 ± 2.53", "unit": "%ID/g"},
      {"measurement": "tissue uptake at 1 h", "setting": "[3]; liver, Liver uptake", "result": "1.13 ± 0.16", "unit": "%ID/g"},
      {"measurement": "tissue uptake at 4 h", "setting": "[3]; liver, Liver uptake, blocked with co-administration of Y3-TATE", "result": "1.32 ± 0.3", "unit": "%ID/g"},
      {"measurement": "tissue uptake at 4 h", "setting": "[3]; liver, Liver uptake", "result": "1.3 ± 0.1", "unit": "%ID/g"},
      {"measurement": "tissue uptake at 24 h", "setting": "[3]; liver, Liver uptake", "result": "1.05 ± 0.1", "unit": "%ID/g"},
      {"measurement": "tissue uptake at 1 h", "setting": "[3]; muscle, Muscle uptake", "result": "0.22 ± 0.15", "unit": "%ID/g"},
      {"measurement": "tissue uptake at 4 h", "setting": "[3]; muscle, Muscle uptake, blocked with co-administration of Y3-TATE", "result": "0.09 ± 0.03", "unit": "%ID/g"},
      {"measurement": "tissue uptake at 4 h", "setting": "[3]; muscle, Muscle uptake", "result": "0.07 ± 0.02", "unit": "%ID/g"},
      {"measurement": "tissue uptake at 24 h", "setting": "[3]; muscle, Muscle uptake", "result": 0.06, "unit": "%ID/g"},
      {"measurement": "tissue uptake at 1 h", "setting": "[3]; pancreas, Pancreas uptake", "result": "6.71 ± 0.22", "unit": "%ID/g"},
      {"measurement": "tissue uptake at 4 h", "setting": "[3]; pancreas, Pancreas uptake, blocked with co-administration of Y3-TATE", "result": "0.3 ± 0.07", "unit": "%ID/g"},
      {"measurement": "tissue uptake at 4 h", "setting": "[3]; pancreas, Pancreas uptake", "result": "4.41 ± 0.95", "unit": "%ID/g"},
      {"measurement": "tissue uptake at 24 h", "setting": "[3]; pancreas, Pancreas uptake", "result": "1.84 ± 0.64", "unit": "%ID/g"},
      {"measurement": "tissue uptake at 1 h", "setting": "[3]; tumour, Tumour uptake", "result": "4.73 ± 1.17", "unit": "%ID/g"},
      {"measurement": "tissue uptake at 4 h", "setting": "[3]; tumour, Tumour uptake, blocked with co-administration of Y3-TATE", "result": "0.69 ± 0.22", "unit": "%ID/g"},
      {"measurement": "tissue uptake at 4 h", "setting": "[3]; tumour, Tumour uptake", "result": "7.54 ± 1.43", "unit": "%ID/g"},
      {"measurement": "tissue uptake at 24 h", "setting": "[3]; tumour, Tumour uptake", "result": "4.39 ± 1.71", "unit": "%ID/g"},
      {"measurement": "kidney uptake, in words", "setting": "[4]; 1, 4, and 24 h p.i.", "result": "consistently high uptake"},
      {"measurement": "uptake in sstr2-expressing organs (adrenal, pancreas, tumour), in words", "setting": "[4]; 1, 4, and 24 h p.i.", "result": "high tracer uptake"},
      {"measurement": "blocking of tumour uptake by co-administered Y3-TATE", "setting": "[4]; 4 h p.i., P < 0.0001, n = 4", "result": 91, "unit": "%"},
      {"measurement": "blocking of adrenal uptake by co-administered Y3-TATE", "setting": "[4]; 4 h p.i., P = 0.0051, n = 4", "result": 70, "unit": "%"},
      {"measurement": "in vivo stability of the copper complex, in words", "setting": "[4]; inferred from relatively low liver activity", "result": "reasonable in vivo stability"},
      {"measurement": "time of maximum tumour uptake", "setting": "[4]; p.i., n = 4", "result": 4, "unit": "h"},
      {"measurement": "internalized", "setting": "[5]; after 4 h, sstr2-transfected HCT116 cells", "result": 38, "unit": "%ID/mg protein"},
      {"measurement": "surface bound, and thus internalized 6, blocked by excess Y3-TATE", "setting": "[5]; cells pre-incubated with excess Y3-TATE, P < 0.0001, n = 3", "result": "More than 95%"},
      {"measurement": "internalization, in words", "setting": "[5]; sstr2-transfected HCT116 cells", "result": "internalized rapidly and specifically; also recorded: quickly bound to the cell surface, and was steadily internalized"}
    ]}
  ]
}
